Measurements published in ChEMBL document CHEMBL4321879, “Novel Class of Colony-Stimulating Factor 1 Receptor Kinase Inhibitors Based on an o-Aminopyridyl Alkynyl Scaffold as Potential Treatment for Inflammatory Disorders” (J Med Chem, 2020).
pIC50: −log10 of the molar value. The source made the active and inactive calls. No cut-off for these calls is given here.

Assays:
[1] = target: Macrophage colony-stimulating factor 1 receptor (Homo sapiens, UniProt P07333); test: Inhibition of recombinant CSF1R (unknown origin) using poly (Glu, Tyr)4:1 as substrate measured after 1 hr by ELISA
[2] = target: T1, Fibroblast growth factor receptor 1 (Homo sapiens, UniProt P11362); test: Inhibition of recombinant human N-terminal GST-tagged FGFR1 (456 to 765 residues) expressed in baculovirus infected Sf21 insect cells using poly (Glu, Tyr)4:1 as substrate measured after 1 hr by ELISA
In short: (§1)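 Recombinant kinase was incubated with compound in reaction buffer containing 5 μM ATP, in wells precoated with poly(Glu,Tyr) 4:1, for 1 h at 37 °C. Phosphorylation was detected by ELISA.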

Mus musculus [3] = test: Antiinflammatory activity in BALB/c mouse assessed as reduction in LPS-induced TNFalpha production at 20 to 40 mg/kg, po pretreated for 4 hrs followed by LPS-stimulation and measured after 1.5 hrs by ELISA; type: functional, organism-based
In short: (§2)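 Female BALB/c mice, 8 weeks old, n = 6 per group, dosed orally at 20 or 40 mg/kg in 0.5% CMC-Na/0.25% Tween-80 4 h before ip LPS 5 mg/kg. Orbital-sinus blood was taken at 1.5 h (TNF-α) and 3 h (IL-6). Serum cytokines measured by ELISA. Mean ± SEM, one-way ANOVA with Dunnett's test.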

[4] = target: Vascular endothelial growth factor receptor 3 (Homo sapiens) (UniProt P35916); test: Inhibition of recombinant VEGFR3 (unknown origin) at 1000 nM using poly (Glu, Tyr)4:1 as substrate measured after 1 hr by ELISA relative to control; in short: as §1
[5] = target: Proto-oncogene tyrosine-protein kinase receptor Ret (Homo sapiens) (UniProt P07949); test: Inhibition of recombinant human N-terminal GST-tagged RET (658 to end residues) expressed in baculovirus infected Sf21 insect cells at 1000 nM using poly (Glu, Tyr)4:1 as substrate measured after 1 hr by ELISA relative to control; in short: as §1
[6] = target: Ephrin type-A receptor 2 (Homo sapiens) (UniProt P29317); test: Inhibition of recombinant human N-terminal His6-tagged EphA2 (596 to 900 residues) expressed in baculovirus infected Sf21 insect cells at 1000 nM using poly (Glu, Tyr)4:1 as substrate measured after 1 hr by ELISA relative to control; in short: as §1
[7] = target: T1, Fibroblast growth factor receptor 1; test: Inhibition of recombinant human N-terminal GST-tagged FGFR1 (456 to 765 residues) expressed in baculovirus infected Sf21 insect cells at 1000 nM using poly (Glu, Tyr)4:1 as substrate measured after 1 hr by ELISA relative to control; in short: as §1
[8] = target: Tyrosine-protein kinase BTK (Homo sapiens) (UniProt Q06187); test: Inhibition of recombinant human full-length N-terminal His6-tagged BTK expressed in baculovirus infected Sf21 insect cells at 1000 nM using poly (Glu, Tyr)4:1 as substrate measured after 1 hr by ELISA relative to control
In short: (§3)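 ELISA kinase assay: recombinant kinase added to wells precoated with poly(Glu,Tyr)4:1 and incubated with compound in reaction buffer containing 5 μM ATP, 37 °C for 1 h; wells then washed before antibody detection.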

[9] = target: Epidermal growth factor receptor (Homo sapiens) (UniProt P00533); test: Inhibition of recombinant human N-terminal GST-tagged EGFR (696 to end residues) expressed in baculovirus infected Sf21 insect cells at 100 nM using poly (Glu, Tyr)4:1 as substrate measured after 1 hr by ELISA relative to control; in short: as §1
[10] = target: Receptor tyrosine-protein kinase erbB-4 (Homo sapiens) (UniProt Q15303); test: Inhibition of recombinant human N-terminal His6-tagged Erbb4 (706 to 991 residues) expressed in baculovirus infected Sf21 insect cells at 100 nM using poly (Glu, Tyr)4:1 as substrate measured after 1 hr by ELISA relative to control; in short: as §1
[11] = target: Insulin-like growth factor 1 receptor (Homo sapiens) (UniProt P08069); test: Inhibition of recombinant human N-terminal His6-tagged IGF1R (959 to end residues) expressed in baculovirus infected Sf21 insect cells at 100 nM using poly (Glu, Tyr)4:1 as substrate measured after 1 hr by ELISA relative to control; in short: as §3
[12] = target: Focal adhesion kinase 1 (Homo sapiens) (UniProt Q05397); test: Inhibition of recombinant human N-terminal His6-tagged FAK (411 to 686 residues) expressed in baculovirus infected Sf21 insect cells at 100 nM using poly (Glu, Tyr)4:1 as substrate measured after 1 hr by ELISA relative to control; in short: as §1
[13] = target: Vascular endothelial growth factor receptor 2 (Homo sapiens) (UniProt P35968); test: Inhibition of recombinant human VEGFR2 (D1-7) expressed in Spodoptera frugiperda insect cells at 10 nM using poly (Glu, Tyr)4:1 as substrate measured after 1 hr by ELISA relative to control; in short: as §3
[14] = target: Proto-oncogene tyrosine-protein kinase Src (Homo sapiens) (UniProt P12931); test: Inhibition of recombinant human full-length N-terminal His6-tagged Src expressed in Sf21 insect cells at 10 nM using poly (Glu, Tyr)4:1 as substrate measured after 1 hr by ELISA relative to control; in short: as §3
[15] = Tmax in Sprague-Dawley rat at 5 mg/kg, po administered via gavage by LC-MS/MS analysis; type: ADME, organism-based; settings: in vivo
In short: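 Male SD rats (200 ± 20 g), fasted 12 h, n = 3; oral gavage 5 mg/kg in DMSO/HPMC (5/95). Femoral vein blood at 15–1440 min; plasma precipitated with methanol plus internal standard, LC–MS/MS; noncompartmental analysis, Tmax observed directly, MRT = AUMC/AUC.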

RAW264.7 = test: Antiinflammatory activity in mouse RAW264.7 cells assessed as reduction in LPS-induced IL6 release measured after 24 hrs by ELISA; type: functional, cell-based; settings: RAW264.7, 24 h
In short: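 RAW264.7 cells in DMEM with 10% FBS and 0.125% DMSO were incubated with compound, then primed with LPS 1 μg/mL for 24 h. Supernatant TNF-α and IL-6 measured by mouse ELISA. IC50 from log(inhibitor) versus normalized response nonlinear fit.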

[16] = AUC (0 to t) in Sprague-Dawley rat at 5 mg/kg, po administered via gavage by LC-MS/MS analysis; type: ADME, organism-based; settings: in vivo
In short: (§4)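 Male SD rats (200 ± 20 g) were fasted 12 h with free access to water, n = 3 per group. One group received 2 mg/kg iv in DMSO/EtOH/PEG300/saline (5/5/40/50). The other received 5 mg/kg by oral gavage in DMSO/HPMC (5/95). Femoral-vein plasma was taken at 15–1440 min, methanol-precipitated with internal standard, and measured by LC–MS/MS. Noncompartmental analysis; AUC by trapezoidal method.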

[17] = Elimination half life in Sprague-Dawley rat at 2 mg/kg, iv administered […] by LC-MS/MS analysis; type: ADME, organism-based; settings: in vivo, read-out: beta t1/2 (converted); in short: as §4
Mus musculus [18] = test: Antiinflammatory activity in BALB/c mouse assessed as reduction in LPS-induced IL6 production at 20 to 40 mg/kg, po pretreated for 4 hrs followed by LPS-stimulation and measured after 3 hrs by ELISA; type: functional, organism-based; in short: as §2

Chain of Vascular endothelial growth factor receptor 2 (Homo sapiens) (P35968 whole entry): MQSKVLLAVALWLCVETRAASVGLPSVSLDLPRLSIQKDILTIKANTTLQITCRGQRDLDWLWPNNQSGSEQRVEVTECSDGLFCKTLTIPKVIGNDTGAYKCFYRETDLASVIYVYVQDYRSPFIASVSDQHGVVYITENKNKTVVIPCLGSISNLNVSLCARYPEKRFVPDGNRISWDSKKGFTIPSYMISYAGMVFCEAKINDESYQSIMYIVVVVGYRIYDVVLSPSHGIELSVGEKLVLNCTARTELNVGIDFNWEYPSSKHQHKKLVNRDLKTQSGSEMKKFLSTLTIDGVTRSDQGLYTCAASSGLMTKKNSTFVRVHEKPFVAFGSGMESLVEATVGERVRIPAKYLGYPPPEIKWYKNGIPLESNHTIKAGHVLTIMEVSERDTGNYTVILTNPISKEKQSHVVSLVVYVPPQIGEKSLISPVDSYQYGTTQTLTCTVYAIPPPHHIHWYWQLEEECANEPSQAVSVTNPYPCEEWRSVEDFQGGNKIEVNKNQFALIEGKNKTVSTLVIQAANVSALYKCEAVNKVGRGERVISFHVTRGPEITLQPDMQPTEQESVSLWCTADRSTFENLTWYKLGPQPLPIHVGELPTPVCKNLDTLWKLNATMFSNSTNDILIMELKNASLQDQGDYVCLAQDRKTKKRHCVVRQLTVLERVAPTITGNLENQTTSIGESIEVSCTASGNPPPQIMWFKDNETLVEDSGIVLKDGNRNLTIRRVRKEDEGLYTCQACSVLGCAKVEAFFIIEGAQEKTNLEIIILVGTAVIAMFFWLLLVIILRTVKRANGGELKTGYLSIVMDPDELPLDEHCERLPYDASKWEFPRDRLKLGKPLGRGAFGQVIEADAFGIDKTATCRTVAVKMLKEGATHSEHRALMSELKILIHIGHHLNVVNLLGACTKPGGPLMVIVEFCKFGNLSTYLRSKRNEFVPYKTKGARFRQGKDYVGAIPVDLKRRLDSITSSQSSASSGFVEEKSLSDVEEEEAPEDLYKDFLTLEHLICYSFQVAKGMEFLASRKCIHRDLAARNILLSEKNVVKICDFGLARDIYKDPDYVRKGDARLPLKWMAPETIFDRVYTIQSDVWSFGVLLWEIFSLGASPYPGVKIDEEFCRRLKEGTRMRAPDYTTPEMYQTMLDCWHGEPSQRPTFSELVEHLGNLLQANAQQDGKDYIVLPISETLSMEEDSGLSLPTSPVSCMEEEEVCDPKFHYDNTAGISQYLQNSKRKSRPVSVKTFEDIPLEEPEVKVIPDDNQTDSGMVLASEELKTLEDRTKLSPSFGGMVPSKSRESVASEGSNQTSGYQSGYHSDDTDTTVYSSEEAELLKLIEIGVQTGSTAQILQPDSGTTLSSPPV
Chain of Tyrosine-protein kinase BTK (Homo sapiens) (Q06187 whole entry): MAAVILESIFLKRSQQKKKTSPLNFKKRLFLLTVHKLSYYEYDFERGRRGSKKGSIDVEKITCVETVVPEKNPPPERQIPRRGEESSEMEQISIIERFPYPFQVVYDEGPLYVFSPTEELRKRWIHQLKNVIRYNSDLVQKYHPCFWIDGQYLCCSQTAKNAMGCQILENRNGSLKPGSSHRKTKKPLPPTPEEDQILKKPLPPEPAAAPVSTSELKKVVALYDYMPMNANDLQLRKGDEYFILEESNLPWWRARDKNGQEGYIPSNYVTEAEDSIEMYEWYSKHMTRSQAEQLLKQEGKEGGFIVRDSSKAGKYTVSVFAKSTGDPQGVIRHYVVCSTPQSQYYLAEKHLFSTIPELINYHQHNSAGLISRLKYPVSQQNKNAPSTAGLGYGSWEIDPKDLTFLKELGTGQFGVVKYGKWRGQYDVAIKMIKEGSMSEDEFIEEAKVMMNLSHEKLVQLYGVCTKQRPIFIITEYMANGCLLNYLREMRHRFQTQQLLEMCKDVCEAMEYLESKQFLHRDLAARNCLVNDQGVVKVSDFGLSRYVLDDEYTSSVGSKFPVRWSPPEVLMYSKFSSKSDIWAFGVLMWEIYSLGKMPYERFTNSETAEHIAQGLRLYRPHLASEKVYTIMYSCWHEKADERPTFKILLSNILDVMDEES
Chain of Vascular endothelial growth factor receptor 3 (Homo sapiens) (P35916 whole entry): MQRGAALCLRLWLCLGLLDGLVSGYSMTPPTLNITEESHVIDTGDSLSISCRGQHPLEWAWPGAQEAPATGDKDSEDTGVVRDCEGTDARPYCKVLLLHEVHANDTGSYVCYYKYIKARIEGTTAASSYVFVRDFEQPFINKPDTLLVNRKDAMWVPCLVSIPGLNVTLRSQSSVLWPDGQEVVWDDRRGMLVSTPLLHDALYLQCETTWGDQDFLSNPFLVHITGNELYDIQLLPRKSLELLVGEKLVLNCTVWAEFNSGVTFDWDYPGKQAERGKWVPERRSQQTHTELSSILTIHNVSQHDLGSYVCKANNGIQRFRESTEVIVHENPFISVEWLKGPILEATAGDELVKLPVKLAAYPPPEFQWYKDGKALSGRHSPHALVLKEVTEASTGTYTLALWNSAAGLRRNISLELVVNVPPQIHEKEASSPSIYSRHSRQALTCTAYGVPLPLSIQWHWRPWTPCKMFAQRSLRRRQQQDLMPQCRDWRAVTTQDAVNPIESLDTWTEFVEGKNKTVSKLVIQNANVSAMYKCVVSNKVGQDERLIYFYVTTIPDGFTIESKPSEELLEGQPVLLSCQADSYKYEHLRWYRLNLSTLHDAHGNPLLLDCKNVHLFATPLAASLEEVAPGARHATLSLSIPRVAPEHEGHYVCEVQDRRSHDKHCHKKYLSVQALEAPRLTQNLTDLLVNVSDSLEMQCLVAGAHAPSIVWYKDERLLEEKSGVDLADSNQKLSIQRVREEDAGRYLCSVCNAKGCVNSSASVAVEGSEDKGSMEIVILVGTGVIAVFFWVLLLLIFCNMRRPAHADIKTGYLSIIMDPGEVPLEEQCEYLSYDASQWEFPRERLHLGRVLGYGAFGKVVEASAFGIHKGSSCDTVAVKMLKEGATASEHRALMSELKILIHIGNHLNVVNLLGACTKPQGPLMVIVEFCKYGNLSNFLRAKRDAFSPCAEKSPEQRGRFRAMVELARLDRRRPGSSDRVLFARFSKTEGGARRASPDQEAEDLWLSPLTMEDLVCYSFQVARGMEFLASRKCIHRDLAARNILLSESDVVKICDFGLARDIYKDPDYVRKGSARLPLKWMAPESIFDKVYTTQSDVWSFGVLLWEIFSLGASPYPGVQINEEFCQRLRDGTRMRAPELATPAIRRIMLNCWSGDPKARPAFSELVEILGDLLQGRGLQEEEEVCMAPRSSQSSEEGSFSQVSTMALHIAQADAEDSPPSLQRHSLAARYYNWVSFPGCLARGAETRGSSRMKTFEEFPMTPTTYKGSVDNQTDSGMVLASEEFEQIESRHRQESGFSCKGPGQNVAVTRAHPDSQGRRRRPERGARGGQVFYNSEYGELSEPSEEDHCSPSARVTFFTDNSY
Chain of Macrophage colony-stimulating factor 1 receptor (P07333 whole entry, the tested form may be a part): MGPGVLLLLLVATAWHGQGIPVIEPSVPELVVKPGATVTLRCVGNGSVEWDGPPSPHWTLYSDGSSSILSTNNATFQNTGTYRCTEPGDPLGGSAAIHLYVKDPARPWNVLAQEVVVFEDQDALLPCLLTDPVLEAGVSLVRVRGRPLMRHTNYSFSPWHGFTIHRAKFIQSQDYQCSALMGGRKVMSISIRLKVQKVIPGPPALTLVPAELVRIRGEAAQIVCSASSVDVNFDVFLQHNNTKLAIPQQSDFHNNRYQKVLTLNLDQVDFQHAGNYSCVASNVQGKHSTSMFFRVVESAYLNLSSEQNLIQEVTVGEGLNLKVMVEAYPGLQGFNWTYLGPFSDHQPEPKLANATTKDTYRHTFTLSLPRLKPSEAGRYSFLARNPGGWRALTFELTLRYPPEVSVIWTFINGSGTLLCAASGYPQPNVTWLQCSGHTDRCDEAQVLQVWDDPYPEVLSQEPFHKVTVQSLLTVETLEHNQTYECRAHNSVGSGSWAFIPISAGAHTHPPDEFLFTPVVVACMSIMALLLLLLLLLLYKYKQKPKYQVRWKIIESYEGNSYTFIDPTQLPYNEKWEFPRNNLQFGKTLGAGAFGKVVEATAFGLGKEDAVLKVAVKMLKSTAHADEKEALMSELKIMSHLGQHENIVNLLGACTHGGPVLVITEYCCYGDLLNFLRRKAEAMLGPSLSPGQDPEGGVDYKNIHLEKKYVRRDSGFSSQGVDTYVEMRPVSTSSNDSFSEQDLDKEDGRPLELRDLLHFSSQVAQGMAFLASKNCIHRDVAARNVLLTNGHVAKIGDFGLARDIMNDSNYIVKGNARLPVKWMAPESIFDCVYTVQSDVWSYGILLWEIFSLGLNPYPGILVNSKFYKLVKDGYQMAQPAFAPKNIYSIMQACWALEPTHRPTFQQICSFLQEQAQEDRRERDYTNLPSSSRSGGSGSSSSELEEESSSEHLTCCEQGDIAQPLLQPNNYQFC
Chain of Proto-oncogene tyrosine-protein kinase Src (Homo sapiens) (P12931 2-536 limits assumed): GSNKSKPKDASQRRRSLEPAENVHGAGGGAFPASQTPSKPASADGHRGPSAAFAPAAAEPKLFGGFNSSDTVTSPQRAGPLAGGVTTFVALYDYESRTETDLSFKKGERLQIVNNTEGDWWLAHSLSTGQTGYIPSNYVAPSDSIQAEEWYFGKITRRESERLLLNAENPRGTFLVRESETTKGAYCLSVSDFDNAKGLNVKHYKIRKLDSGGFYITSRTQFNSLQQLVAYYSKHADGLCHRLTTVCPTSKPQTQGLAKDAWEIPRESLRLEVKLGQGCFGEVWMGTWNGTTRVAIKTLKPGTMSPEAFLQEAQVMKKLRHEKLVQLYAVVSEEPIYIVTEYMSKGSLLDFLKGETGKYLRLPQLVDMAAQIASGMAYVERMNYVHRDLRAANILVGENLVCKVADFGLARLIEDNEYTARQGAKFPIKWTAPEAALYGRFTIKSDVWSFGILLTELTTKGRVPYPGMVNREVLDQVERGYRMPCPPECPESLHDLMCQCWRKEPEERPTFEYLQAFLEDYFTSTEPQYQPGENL

pIC50 [1]: 9.15
pIC50 [2]: < 6.00
inhibition [4]: 100%
inhibition [5]: 96.6%
inhibition [6]: 92.3%
inhibition [7]: 0%
inhibition [8]: 8%
inhibition [9]: 7.4%
inhibition [10]: 6.6%
inhibition [11]: 0%
inhibition [12]: 14.7%
inhibition [13]: 23.2%
inhibition [14]: 1.5%
Tmax [15]: 4 h
pIC50 (RAW264.7): 6.89
AUC(0-t) [16]: 634 ng·h/mL
half-life [17]: 3.33 h
SMILES: Cc1ccc(C(=O)Nc2ccc(Cl)cc2)cc1C#Cc1cc(-c2cnn(C)c2)cnc1N
Activity (Mus musculus [3]): Active
Activity (Mus musculus [18]): Active
